Values belong to the compound of their own block, whether it stands above or below them.
Columns and labels:
[1] = system: Liver microsomes; assay: Stability in human liver microsomes assessed as conversion of prodrug into pentamidine per mg protein; format: ADME, Microsome
Summary of the method: (§1)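 Human or porcine liver/kidney subcellular fractions (microsomes, mitochondria, 9000g supernatant, cytosol); 0.3 mg protein with 1 mM prodrug in 100 mM potassium phosphate pH 6.3, preincubated 5 min at 37 °C aerobically, started with NADH (1 mM final); protein removed by centrifugation, supernatant analysed by HPLC; turnover as mean ± SD of two independent experiments measured twice.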

[2] = Stability in human liver mitochondria assessed as conversion of prodrug into pentamidine per mg protein; format: ADME; summary of the method: as §1
[3] = system: Liver; assay: Stability in human liver 9000g supernatant assessed as conversion of prodrug into pentamidine per mg protein; format: ADME, tissue-based; summary of the method: as §1
[4] = Stability in human kidney microsomes assessed as conversion of prodrug into pentamidine per mg protein; format: ADME, Microsome; summary of the method: as §1
[5] = Stability in human kidney mitochondria assessed as conversion of prodrug into pentamidine per mg protein; format: ADME; summary of the method: as §1
[6] = molecular target: T1, Mitochondrial amidoxime-reducing component 1 (Homo sapiens) (UniProt Q5VT66); assay: Activation of prodrug into pentamidine per mg of recombinant hmARC1 in 20 mM MES buffer of pH 6.0 for 30 mins
T1 sequence (whole entry): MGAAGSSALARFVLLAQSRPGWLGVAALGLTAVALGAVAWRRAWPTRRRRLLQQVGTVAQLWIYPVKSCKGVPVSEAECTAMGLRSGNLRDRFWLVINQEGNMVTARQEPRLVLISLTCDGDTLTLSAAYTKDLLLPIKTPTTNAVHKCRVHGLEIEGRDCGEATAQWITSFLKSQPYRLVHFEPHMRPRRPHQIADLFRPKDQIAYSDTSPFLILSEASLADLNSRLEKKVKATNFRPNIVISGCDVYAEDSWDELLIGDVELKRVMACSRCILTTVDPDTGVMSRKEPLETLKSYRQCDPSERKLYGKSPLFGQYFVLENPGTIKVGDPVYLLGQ
Summary of the method: (§2)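 Recombinant human mARC1 or mARC2 (76 pmol) incubated with 0.5 mM prodrug, 1 mM NADH, 2 U pig liver carboxylesterase, 76 pmol cytochrome b5 and 7.6 pmol NADH cytochrome b5 reductase in 20 mM MES pH 6.0; amidine formed quantified by HPLC; turnover rates as mean ± SD of three incubations.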

[7] = Activation of prodrug into pentamidine per mg of recombinant hmARC2 in 20 mM MES buffer of pH 6.0 for 30 mins; summary of the method: as §2
[8] = Stability of the compound at pH 2; format: physicochemical; details: buffer
Summary of the method: (§3)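 Chemical stability: prodrug at 100 µM in 100 mM potassium phosphate buffer pH 2.0, 6.3 or 7.4 at 37 °C; remaining prodrug and hydrolysis products followed by HPLC.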

[9] = Stability of the compound at pH 6.3; format: physicochemical; details: buffer; summary of the method: as §3
[10] = Stability of the compound at pH 7.4; format: physicochemical; details: buffer; summary of the method: as §3
[11] = Stability of the compound in presence of 0.5 U esterase/250 uL; format: ADME; details: isolated protein
Summary of the method: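 Prodrugs incubated with pig liver carboxylesterase (0.5 U/250 µL) in 100 mM potassium buffer pH 7.4; hydrolysis followed by HPLC.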

[12] = Stability in pig liver microsomes assessed as conversion of prodrug into pentamidine per mg protein; format: ADME, Sus scrofa, Microsome; summary of the method: as §1
[13] = Stability in pig liver mitochondria assessed as conversion of prodrug into pentamidine per mg protein; format: ADME, Sus scrofa; summary of the method: as §1
[14] = Stability in pig liver 9000g supernatant assessed as conversion of prodrug into pentamidine per mg protein; format: ADME, tissue-based, Sus scrofa; summary of the method: as §1
[15] = Stability in pig kidney mitochondria assessed as conversion of prodrug into pentamidine per mg protein; format: ADME, Sus scrofa; summary of the method: as §1
[16] = Stability in pig kidney microsomes assessed as conversion of prodrug into pentamidine per mg protein; format: ADME, Sus scrofa, Microsome; summary of the method: as §1
[17] = Stability in pig kidney 9000g supernatant assessed as conversion of prodrug into pentamidine per mg protein; format: ADME, tissue-based, Sus scrofa; summary of the method: as §1
[18] = Stability in pig hepatocytes assessed as conversion of prodrug into benzamidoxime per mg protein; format: ADME, cell-based, Sus scrofa, Hepatocyte
[19] = Stability in pig hepatocytes assessed as conversion of prodrug into benzamidine per mg protein; format: ADME, cell-based, Sus scrofa, Hepatocyte
[20] = molecular target: T1, Mitochondrial amidoxime-reducing component 1 (Homo sapiens); assay: Activation of prodrug into benzamidine per mg of recombinant hmARC1 in 20 mM MES buffer of pH 6.0 for 30 mins; summary of the method: as §2
[21] = Activation of prodrug into benzamidine per mg of recombinant hmARC2 in 20 mM MES buffer of pH 6.0 for 30 mins; summary of the method: as §2
[22] = system: Rattus norvegicus; assay: Tmax in Wistar rat assessed as benzamidine at 50 mg/kg, po; format: ADME, organism-based; parameters: dose 50 mg/kg, route oral; details: in vivo
Summary of the method: (§4)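 Male Wistar rats (initial weight 230 g) fitted with carotid artery and jugular vein cannulas, fasted 16 h; prodrug 50 mg/kg by oral gavage in 100 mM phosphate buffer pH 6.3 (n = 3); reference benzamidine 10 mg/kg iv in water for injection; blood at 30–480 min (oral) or 10–360 min (iv); plasma benzamidine by HPLC.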

[23] = system: Rattus norvegicus; assay: Cmax in Wistar rat assessed as benzamidine at 50 mg/kg, po; format: ADME, organism-based; parameters: dose 50 mg/kg, route oral; details: in vivo; summary of the method: as §4
[24] = system: Rattus norvegicus; assay: Half life in Wistar rat assessed as benzamidine at 50 mg/kg, po; format: ADME, organism-based; parameters: dose 50 mg/kg, route oral; details: in vivo; summary of the method: as §4
[25] = system: Rattus norvegicus; assay: Mean residence time in Wistar rat assessed as benzamidine at 50 mg/kg, po; format: ADME, organism-based; parameters: dose 50 mg/kg, route oral; details: in vivo; summary of the method: as §4
[26] = system: Rattus norvegicus; assay: Volume of distribution in Wistar rat assessed as benzamidine at 50 mg/kg, po; format: ADME, organism-based; parameters: dose 50 mg/kg, route oral; details: in vivo; summary of the method: as §4
[27] = system: Rattus norvegicus; assay: Clearance in Wistar rat assessed as benzamidine at 50 mg/kg, po; format: ADME, organism-based; parameters: dose 50 mg/kg, route oral; details: in vivo; summary of the method: as §4
[28] = system: Rattus norvegicus; assay: Oral bioavailability in Wistar rat assessed as benzamidine at 50 mg/kg; format: ADME, organism-based; details: in vivo; summary of the method: as §4
[29] = Stability of the compound assessed as conversion to benzamidoxime at pH 2; format: physicochemical; details: buffer; summary of the method: as §3
[30] = Stability in pig liver microsomes assessed as conversion of prodrug into benzamidine per mg protein; format: ADME, Sus scrofa, Microsome; summary of the method: as §1
[31] = Stability in pig liver mitochondria assessed as conversion of prodrug into benzamidine per mg protein; format: ADME, Sus scrofa; summary of the method: as §1
[32] = Stability in pig liver cytosol assessed as conversion of prodrug into benzamidine per mg protein in potassium phosphate buffer of pH 6.3; format: ADME, tissue-based, Sus scrofa; summary of the method: as §1
[33] = Stability in pig liver 9000g supernatant assessed as conversion of prodrug into benzamidine per mg protein; format: ADME, tissue-based, Sus scrofa; summary of the method: as §1
[34] = Stability in pig kidney mitochondria assessed as conversion of prodrug into benzamidine per mg protein; format: ADME, Sus scrofa; summary of the method: as §1
[35] = Stability in pig kidney microsomes assessed as conversion of prodrug into benzamidine per mg protein; format: ADME, Sus scrofa, Microsome; summary of the method: as §1
[36] = Stability in pig kidney 9000g supernatant assessed as conversion of prodrug into benzamidine per mg protein; format: ADME, tissue-based, Sus scrofa; summary of the method: as §1
[37] = system: Liver microsomes; assay: Stability in human liver microsomes assessed as conversion of prodrug into benzamidine per mg protein; format: ADME, Microsome; summary of the method: as §1
[38] = Stability in human liver mitochondria assessed as conversion of prodrug into benzamidine per mg protein; format: ADME; summary of the method: as §1
[39] = system: Liver; assay: Stability in human liver 9000g supernatant assessed as conversion of prodrug into benzamidine per mg protein; format: ADME, tissue-based; summary of the method: as §1
[40] = Stability in human kidney microsomes assessed as conversion of prodrug into benzamidine per mg protein; format: ADME, Microsome; summary of the method: as §1
[41] = Stability in human kidney mitochondria assessed as conversion of prodrug into benzamidine per mg protein; format: ADME; summary of the method: as §1

Stability [1]: 0.3 nmol/min/mg | Stability [2]: 0.2 nmol/min | Stability [3]: 0.2 nmol/min/mg | Stability [4]: 0.3 nmol/min/mg | Stability [5]: 0.4 nmol/min/mg | Stability [6]: 48.8 nmol/min | Stability [8]: Stable | Stability [9]: Stable | Stability [10]: Stable | Stability [11]: Unstable | Stability [12]: 0.5 nmol/min/mg | Stability [13]: 1 nmol/min | Stability [14]: 0.4 nmol/min/mg | Stability [15]: 0.8 nmol/min/mg | Stability [16]: 0.7 nmol/min/mg | Stability [17]: 0.2 nmol/min/mg
Compound: CC(C)[C@H](N)C(=O)O/N=C(\N)c1ccc(OCCCCCOc2ccc(/C(N)=N/OC(=O)[C@@H](N)C(C)C)cc2)cc1
Stability [7]: 10.9 nmol/min/mg

Stability [18]: 650 pmol/min | Stability [19]: 175 pmol/min | Stability [20]: 67.4 nmol/min/mg | Tmax [22]: 0.833 h | Cmax [23]: 23.3 µM | t1/2 [24]: 2.922 h | MRT [25]: 4.323 h | Vd [26]: 12.84 L/kg | CL [27]: 50 mL/min/kg | F [28]: 87.7% | Stability [9]: Stable | Stability [10]: Stable | Stability [29]: Unstable | Stability [11]: Unstable | Stability [30]: 7 nmol/min/mg | Stability [31]: 8.6 nmol/min/mg | Stability [32]: 1.2 nmol/min | Stability [33]: 3.4 nmol/min/mg | Stability [34]: 8.8 nmol/min/mg | Stability [35]: 10.4 nmol/min/mg | Stability [36]: 5.6 nmol/min | Stability [37]: 0.9 nmol/min/mg | Stability [38]: 1.8 nmol/min/mg | Stability [39]: 0.2 nmol/min/mg | Stability [40]: 1.3 nmol/min | Stability [41]: 2 nmol/min/mg
Compound: CC(C)[C@H](N)C(=O)O/N=C(\N)c1ccccc1
Stability [21]: 43.7 nmol/min
